Measurements from ChEMBL document CHEMBL2021777 (J Med Chem, 2012).
Active and inactive are the calls of the source. No cut-off for these calls is given here.

Key:
[1] = biological target: Neuronal acetylcholine receptor; alpha2/beta2 (Rattus norvegicus, UniProt P12389+P12390); assay: Displacement of [3H] epibatidine from rat alpha2beta2 nAChR by beta scintillation counting; type: protein-complex assay
[2] = biological target: T1, Neuronal acetylcholine receptor; alpha4/beta2 (Homo sapiens, UniProt P17787+P43681); assay: Agonist activity at human alpha4beta2 nAChR expressed in SH-EP1 cells assessed as 86Rb+ ion efflux after 9.5 mins by flip-plate technique; type: functional, cell-based
T1 sequence (P17787 whole entry): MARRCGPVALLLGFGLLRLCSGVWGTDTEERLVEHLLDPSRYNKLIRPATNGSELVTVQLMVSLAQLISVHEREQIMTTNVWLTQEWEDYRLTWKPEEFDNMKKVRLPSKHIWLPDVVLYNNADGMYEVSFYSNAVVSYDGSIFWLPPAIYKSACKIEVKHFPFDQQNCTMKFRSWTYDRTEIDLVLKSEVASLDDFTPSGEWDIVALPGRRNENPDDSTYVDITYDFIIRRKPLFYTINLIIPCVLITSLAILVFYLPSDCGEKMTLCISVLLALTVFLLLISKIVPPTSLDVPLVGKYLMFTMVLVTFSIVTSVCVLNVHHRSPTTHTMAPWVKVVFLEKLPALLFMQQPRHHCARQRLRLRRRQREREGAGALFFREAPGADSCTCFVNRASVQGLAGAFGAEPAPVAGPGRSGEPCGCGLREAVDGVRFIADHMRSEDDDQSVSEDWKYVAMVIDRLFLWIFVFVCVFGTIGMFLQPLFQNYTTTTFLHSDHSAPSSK
T1 sequence (P43681 whole entry): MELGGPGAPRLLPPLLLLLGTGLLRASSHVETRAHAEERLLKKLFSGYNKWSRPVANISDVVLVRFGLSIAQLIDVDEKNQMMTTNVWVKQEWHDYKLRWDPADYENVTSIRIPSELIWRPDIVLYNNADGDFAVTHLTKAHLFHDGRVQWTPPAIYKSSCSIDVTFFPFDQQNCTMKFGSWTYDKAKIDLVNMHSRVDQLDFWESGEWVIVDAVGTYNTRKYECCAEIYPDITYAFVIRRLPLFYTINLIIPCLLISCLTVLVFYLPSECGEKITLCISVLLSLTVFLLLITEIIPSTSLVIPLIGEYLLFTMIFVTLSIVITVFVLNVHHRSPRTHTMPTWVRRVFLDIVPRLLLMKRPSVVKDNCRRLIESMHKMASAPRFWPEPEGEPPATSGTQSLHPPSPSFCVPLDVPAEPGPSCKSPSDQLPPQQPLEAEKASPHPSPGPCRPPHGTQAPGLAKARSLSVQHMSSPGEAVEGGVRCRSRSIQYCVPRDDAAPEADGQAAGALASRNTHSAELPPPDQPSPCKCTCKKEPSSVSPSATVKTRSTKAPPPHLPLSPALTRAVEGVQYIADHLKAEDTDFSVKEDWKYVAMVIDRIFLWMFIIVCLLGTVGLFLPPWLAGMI
Method in brief: (§1)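 SH-EP1 human epithelial cells stably transfected with separate human α4 and β2 subunit cDNAs express a mixed population of high-sensitivity (2:3 α4:β2) and low-sensitivity (3:2) α4β2-nAChRs. Cells were kept at low passage (1−26 from frozen stocks). Function was read as 86Rb+ ion flux.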

[3] = biological target: T1, Neuronal acetylcholine receptor; alpha4/beta2; assay: Antagonist activity at human alpha4beta2 nAChR expressed in SH-EP1 cells assessed as inhibition of carbamylcholine induced 86Rb+ ion efflux preincubated for 10 mins prior to carbamylcholine-induction measured after 5 mins by flip-plate technique; type: functional, cell-based; method in brief: as §1
[4] = biological target: Acetylcholine receptor; alpha1/beta1/delta/gamma (Homo sapiens) (UniProt P02708+P07510+P11230+Q07001); assay: Antagonist activity at human alpha1beta1gammadelta nAChR expressed in TE671/RD cells at 10 uM by 86Rb+ flux assay; type: functional, cell-based
Method in brief: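 Human clonal TE671/RD cells endogenously express muscle-type α1*-nAChRs (α1, β1, γ, δ). Cells were kept at low passage (1−26 from frozen stocks). Function was read as 86Rb+ efflux, with agonist and antagonist modes tested up to 10 μM.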

[5] = biological target: Neuronal acetylcholine receptors; alpha-3/beta-4, alpha-5, beta-2 (Homo sapiens) (UniProt P17787+P30926+P32297+P30532); assay: Antagonist activity at alpha3beta4alpha5beta2 in human SH-SY5Y cells at 10 uM by 86Rb+ flux assay; type: functional, cell-based
Neuronal acetylcholine receptors; alpha-3/beta-4, alpha-5, beta-2 (Homo sapiens), sequence (P17787 whole entry, looked up): as the sequence (P17787 whole entry) above
Neuronal acetylcholine receptors; alpha-3/beta-4, alpha-5, beta-2 (Homo sapiens), sequence (P30532 whole entry, looked up): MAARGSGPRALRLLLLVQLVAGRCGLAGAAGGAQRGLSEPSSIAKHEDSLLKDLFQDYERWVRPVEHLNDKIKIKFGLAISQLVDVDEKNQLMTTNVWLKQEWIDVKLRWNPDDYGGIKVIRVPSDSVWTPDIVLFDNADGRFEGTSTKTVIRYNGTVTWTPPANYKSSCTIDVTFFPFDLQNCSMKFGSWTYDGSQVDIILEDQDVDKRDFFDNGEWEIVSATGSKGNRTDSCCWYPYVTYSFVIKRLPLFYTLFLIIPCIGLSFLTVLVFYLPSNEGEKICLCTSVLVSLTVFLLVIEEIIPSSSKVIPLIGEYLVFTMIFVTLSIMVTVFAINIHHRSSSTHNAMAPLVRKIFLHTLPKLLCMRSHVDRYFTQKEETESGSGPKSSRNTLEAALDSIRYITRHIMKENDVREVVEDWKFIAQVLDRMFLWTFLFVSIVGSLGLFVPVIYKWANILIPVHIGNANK
Neuronal acetylcholine receptors; alpha-3/beta-4, alpha-5, beta-2 (Homo sapiens), sequence (P30926 whole entry, looked up): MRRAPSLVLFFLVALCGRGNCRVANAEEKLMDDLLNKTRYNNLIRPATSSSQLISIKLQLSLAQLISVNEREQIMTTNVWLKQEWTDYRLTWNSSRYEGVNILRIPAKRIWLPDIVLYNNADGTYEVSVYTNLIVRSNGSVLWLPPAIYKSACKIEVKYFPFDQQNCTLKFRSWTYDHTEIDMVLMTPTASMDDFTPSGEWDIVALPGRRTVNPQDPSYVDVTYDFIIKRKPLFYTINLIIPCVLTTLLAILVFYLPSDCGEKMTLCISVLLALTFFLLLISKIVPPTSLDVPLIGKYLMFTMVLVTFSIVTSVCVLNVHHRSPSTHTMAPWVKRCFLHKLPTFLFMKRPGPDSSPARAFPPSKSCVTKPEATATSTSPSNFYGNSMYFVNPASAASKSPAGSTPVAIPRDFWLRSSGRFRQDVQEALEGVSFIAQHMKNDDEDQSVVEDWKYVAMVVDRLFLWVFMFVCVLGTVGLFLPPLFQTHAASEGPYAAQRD
Neuronal acetylcholine receptors; alpha-3/beta-4, alpha-5, beta-2 (Homo sapiens), sequence (P32297 whole entry, looked up): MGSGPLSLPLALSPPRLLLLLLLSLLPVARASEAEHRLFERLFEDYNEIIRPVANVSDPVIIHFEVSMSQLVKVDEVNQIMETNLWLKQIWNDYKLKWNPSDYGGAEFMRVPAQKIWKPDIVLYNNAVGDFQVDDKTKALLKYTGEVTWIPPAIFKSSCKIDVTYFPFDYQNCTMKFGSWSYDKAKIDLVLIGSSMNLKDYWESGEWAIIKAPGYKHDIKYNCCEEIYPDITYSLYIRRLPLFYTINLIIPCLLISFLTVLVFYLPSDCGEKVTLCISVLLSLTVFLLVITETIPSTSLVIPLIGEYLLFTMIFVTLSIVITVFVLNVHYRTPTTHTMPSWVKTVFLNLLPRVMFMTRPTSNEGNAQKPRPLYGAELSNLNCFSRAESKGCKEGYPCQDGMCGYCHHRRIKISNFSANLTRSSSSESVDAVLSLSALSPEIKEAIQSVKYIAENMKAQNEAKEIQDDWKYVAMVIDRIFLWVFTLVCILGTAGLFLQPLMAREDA
Method in brief: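 Human neuroblastoma SH-SY5Y cells endogenously express α3β4* nAChRs (α3, β4, probably α5, sometimes β2); their α7 receptors give no signal under these conditions. Cells were kept at low passage (1−26 from frozen stocks). Function was read as 86Rb+ efflux, with agonist and antagonist modes tested up to 10 μM.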

[6] = biological target: 5-hydroxytryptamine receptor 1E (Homo sapiens) (UniProt P28566); assay: Displacement of [3H]5-HT from 5-HT1E at 10 uM
[7] = biological target: T2, 5-hydroxytryptamine receptor 3A (Homo sapiens) (UniProt P46098); assay: Displacement of [3H]LY278584 from 5-HT3 at 10 uM
T2 sequence (whole entry): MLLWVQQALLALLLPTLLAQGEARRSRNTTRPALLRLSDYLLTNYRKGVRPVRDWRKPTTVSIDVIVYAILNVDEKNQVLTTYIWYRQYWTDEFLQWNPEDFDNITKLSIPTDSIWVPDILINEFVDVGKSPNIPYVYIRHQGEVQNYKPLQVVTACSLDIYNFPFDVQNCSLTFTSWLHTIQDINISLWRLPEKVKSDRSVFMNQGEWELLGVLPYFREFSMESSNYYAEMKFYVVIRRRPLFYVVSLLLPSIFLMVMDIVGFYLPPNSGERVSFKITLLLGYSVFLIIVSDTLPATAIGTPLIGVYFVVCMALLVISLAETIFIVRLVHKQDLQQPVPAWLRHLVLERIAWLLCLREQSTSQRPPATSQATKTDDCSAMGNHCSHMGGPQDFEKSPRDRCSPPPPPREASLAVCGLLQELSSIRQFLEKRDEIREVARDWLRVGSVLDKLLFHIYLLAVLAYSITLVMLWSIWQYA

[8] = biological target: 5-hydroxytryptamine receptor 7 (Homo sapiens) (UniProt P34969); assay: Displacement of [3H]LSD from 5-HT7 at 10 uM
[9] = biological target: D(1A) dopamine receptor (Homo sapiens) (UniProt P21728); assay: Displacement of [3H][…] from D1 at 10 uM
[10] = biological target: D(2) dopamine receptor (Homo sapiens) (UniProt P14416); assay: Displacement of [3H]N-methylspiperone from D2 at 10 uM
[11] = biological target: D(1B) dopamine receptor (Homo sapiens) (UniProt P21918); assay: Displacement of [3H][…] from D5 at 10 uM
[12] = biological target: T3, Alpha-1B adrenergic receptor (Homo sapiens) (UniProt P35368); assay: Displacement of [3H]Prazosin from alpha1B adrenergic receptor at 10 uM
T3 sequence (whole entry): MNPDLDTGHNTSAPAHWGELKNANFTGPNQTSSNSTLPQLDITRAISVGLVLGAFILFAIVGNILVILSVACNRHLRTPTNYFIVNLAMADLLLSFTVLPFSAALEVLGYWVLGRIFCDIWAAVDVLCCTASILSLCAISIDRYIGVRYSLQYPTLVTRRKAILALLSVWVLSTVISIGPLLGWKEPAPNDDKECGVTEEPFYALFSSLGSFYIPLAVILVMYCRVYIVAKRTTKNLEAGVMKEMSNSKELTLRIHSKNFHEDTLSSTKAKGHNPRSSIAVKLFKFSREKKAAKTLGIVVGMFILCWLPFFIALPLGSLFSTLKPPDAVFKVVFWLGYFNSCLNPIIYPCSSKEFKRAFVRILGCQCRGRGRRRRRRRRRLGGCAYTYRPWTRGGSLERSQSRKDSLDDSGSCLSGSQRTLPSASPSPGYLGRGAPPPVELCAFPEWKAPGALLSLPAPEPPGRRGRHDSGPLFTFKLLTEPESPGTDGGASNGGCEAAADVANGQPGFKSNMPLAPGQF

[13] = biological target: Histamine H1 receptor (Homo sapiens) (UniProt P35367); assay: Displacement of [3H]Pyrilamine from H1 histamine receptor at 10 uM
[14] = biological target: Histamine H2 receptor (Homo sapiens) (UniProt P25021); assay: Displacement of [3H]Tiotidine from H2 histamine receptor at 10 uM
[15] = biological target: Muscarinic acetylcholine receptor M3 (Homo sapiens) (UniProt P20309); assay: Displacement of [3H]QNB from M3 receptor at 10 uM
[16] = biological target: Kappa-type opioid receptor (Homo sapiens) (UniProt P41145); assay: Displacement of [3H]U69593 from kappa opioid receptor at 10 uM
Cytochrome P450 2C9 = Cytochrome P450 2C9 (Homo sapiens, UniProt P11712); assay: Inhibition of CYP2C9 up to 10 uM; type: ADME
Cytochrome P450 2C9, sequence (P11712 whole entry, canonical isoform): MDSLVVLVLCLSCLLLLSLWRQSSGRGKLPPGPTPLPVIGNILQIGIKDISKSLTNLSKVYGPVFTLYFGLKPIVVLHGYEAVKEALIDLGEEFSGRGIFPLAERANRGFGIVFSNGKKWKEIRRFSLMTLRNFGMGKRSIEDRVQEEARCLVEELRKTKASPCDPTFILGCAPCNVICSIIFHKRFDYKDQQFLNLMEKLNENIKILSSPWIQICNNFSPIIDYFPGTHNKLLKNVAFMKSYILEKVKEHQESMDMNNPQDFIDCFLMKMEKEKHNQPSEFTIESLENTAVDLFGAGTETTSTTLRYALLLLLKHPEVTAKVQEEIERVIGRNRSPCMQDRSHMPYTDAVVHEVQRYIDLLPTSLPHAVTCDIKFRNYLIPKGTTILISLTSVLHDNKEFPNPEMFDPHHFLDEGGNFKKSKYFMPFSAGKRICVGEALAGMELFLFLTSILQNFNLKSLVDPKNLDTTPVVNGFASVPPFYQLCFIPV
Method in brief: (§2)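 Percent inhibition of CYP isoforms (CYP1A, CYP2C9, CYP2C19, CYP2D6, CYP3A; CYP1A2 reported) with test compound at concentrations up to 10 μM.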

Cytochrome P450 2D6 = Cytochrome P450 2D6 (Homo sapiens, UniProt P10635); assay: Inhibition of CYP2D6 up to 10 uM; type: ADME; method in brief: as §2
Cytochrome P450 2D6, sequence (P10635 whole entry): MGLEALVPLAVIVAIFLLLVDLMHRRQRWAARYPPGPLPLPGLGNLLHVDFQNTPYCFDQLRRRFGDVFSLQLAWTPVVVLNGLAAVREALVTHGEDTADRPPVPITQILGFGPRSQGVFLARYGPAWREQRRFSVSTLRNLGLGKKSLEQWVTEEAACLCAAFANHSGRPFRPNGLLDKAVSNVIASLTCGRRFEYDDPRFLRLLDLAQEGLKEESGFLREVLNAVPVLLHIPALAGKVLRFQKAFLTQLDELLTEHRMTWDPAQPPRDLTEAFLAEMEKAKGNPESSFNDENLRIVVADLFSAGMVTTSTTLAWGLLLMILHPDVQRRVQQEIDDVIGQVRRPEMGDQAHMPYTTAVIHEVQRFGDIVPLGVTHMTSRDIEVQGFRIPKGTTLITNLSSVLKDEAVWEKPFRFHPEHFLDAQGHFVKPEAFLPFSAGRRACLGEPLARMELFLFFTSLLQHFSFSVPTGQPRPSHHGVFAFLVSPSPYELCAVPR

Neuronal acetylcholine receptor; alpha2/beta2, sequence (P12389 whole entry): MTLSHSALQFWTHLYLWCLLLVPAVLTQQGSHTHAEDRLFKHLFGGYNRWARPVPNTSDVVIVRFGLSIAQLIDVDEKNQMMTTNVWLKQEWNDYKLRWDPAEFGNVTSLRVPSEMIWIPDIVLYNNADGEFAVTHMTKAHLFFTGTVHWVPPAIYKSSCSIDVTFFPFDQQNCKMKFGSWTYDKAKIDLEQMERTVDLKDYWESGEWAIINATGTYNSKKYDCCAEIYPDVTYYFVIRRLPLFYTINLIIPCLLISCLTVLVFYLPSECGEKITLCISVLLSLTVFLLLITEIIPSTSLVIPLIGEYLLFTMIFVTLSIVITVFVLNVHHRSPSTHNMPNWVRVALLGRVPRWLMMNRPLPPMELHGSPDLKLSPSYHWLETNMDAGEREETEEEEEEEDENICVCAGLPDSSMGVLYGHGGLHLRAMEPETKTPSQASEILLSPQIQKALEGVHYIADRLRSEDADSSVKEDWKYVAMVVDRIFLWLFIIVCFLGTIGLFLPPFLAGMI
Neuronal acetylcholine receptor; alpha2/beta2, sequence (P12390 whole entry): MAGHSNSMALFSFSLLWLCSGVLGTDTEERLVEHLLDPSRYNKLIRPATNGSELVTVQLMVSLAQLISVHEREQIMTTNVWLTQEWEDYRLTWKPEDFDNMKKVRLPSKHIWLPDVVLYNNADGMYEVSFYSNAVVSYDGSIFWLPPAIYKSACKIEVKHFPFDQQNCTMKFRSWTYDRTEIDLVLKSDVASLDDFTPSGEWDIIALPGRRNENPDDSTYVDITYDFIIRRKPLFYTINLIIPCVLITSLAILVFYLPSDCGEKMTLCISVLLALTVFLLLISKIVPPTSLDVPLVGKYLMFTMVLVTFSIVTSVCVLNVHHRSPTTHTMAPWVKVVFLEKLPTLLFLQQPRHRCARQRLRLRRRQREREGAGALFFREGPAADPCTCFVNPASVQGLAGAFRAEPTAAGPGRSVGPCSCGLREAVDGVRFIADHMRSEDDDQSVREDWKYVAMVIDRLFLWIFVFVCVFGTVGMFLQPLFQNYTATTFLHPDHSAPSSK

Compound | Ki [1] | EC50 [2] | IC50 [3] | Activity [4] | Activity [5] | inhibition [6] | inhibition [7] | inhibition [8] | inhibition [9] | inhibition [10] | inhibition [11] | inhibition [12] | inhibition [13] | inhibition [14] | inhibition [15] | inhibition [16] | inhibition (INH) (Cytochrome P450 2C9) | inhibition (INH) (Cytochrome P450 2D6)
COCC[C@H]1C[C@@H]1c1cncc(OC[C@@H]2CCN2)c1 | 0.1 nM | 17.5 nM | 5.6 nM | inactive | inactive | 13.4% | 42.4% | 22.7% | 90.3% | -1.8% | 19.1% | 8.6% | -4.8% | 26.2% | 9.6% | 7.2% | <= 25% | <= 25%
CNC(=O)OCC[C@H]1C[C@@H]1c1cncc(OC[C@@H]2CCN2)c1 | 0.3 nM | 15.7 nM | 18.2 nM | inactive | inactive | -8.2% | 23.5% | 32.1% | 2.1% | 0.7% | -1.5% | 14.1% | 30.5% | 14.6% | 30.2% | 19.1% | <= 25% | <= 25%
OCC[C@H]1C[C@@H]1c1cncc(OC[C@@H]2CCN2)c1 | 0.1 nM | 10.2 nM | 9.4 nM | inactive | inactive | 6.7% | 38.3% | 24.9% | 51.2% | -7.4% | 25.6% | -4.5% | 41.4% | 18.4% | 0% | 3.7% | <= 25% | <= 25%
